Measurements as given in ChEMBL document CHEMBL1142491, “Linking bisphosphonates to the free amino groups in fluoroquinolones: preparation of osteotropic prodrugs for the prevention of osteomyelitis” (J Med Chem, 2008).
≈ marks a conversion by molar mass, not a printed value. Calls of active or inactive are those of the source. The calls are words filed in the database; no cut-off is given here.

Experiments:
[1] = system: Bone; assay: Binding affinity to bone assessed as drug level bound to cattle bone meal powder by fluorescence assay; format: tissue-based; design: concentration or dose not given beside the values; conditions: Bos taurus; Bone element
In short: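 Compound dissolved in PBS, added at 1 mg/mL final to bone meal powder slurry (10 mg/mL in PBS), 37 °C for 1 h. Spun 13 000 rpm 2 min. Bound amount taken as input minus amount in supernatant, measured by fluorescence. Limit of detection 0.01%.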

[2] = system: Serum; assay: Stability in 50% rat serum assessed as amount of parent drug released from cattle bone meal powder over 24 hrs; format: ADME, cell-free
In short: (§1)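 Washed bone powder carrying bound prodrug resuspended in PBS or 50% (v/v in PBS) human or rat serum, 24 h at 37 °C, then centrifuged. Supernatant extracted with 5 volumes methanol (15 min vortex), spun, dried, redissolved in PBS. Released fluoroquinolone quantified by fluorescence. Limit of detection 0.01%.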

[3] = system: Serum; assay: Stability in 50% human serum assessed as amount of parent drug released from cattle bone meal powder over 24 hrs; format: ADME, cell-free; in short: as §1
[4] = system: Staphylococcus aureus; assay: Antibacterial activity against Staphylococcus aureus ATCC 13709 after 24 hrs by microdilution method; format: functional; conditions: ATCC 13709, 24 h
In short: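 MIC by broth microdilution per CLSI guidelines (M7 A7) against S. aureus ATCC 13709.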

[5] = Stability in phosphate buffer saline assessed as amount of parent drug released from cattle bone meal powder over 24 hrs; format: ADME; in short: as §1
[6] = system: Staphylococcus aureus; assay: Protective effect against Staphylococcus aureus ATCC 13709-induced bone infection in CD rat at 10 mg/kg, iv administered as single dose 1 hr after bacterial challenge; format: functional, organism-based; design: dose 10 mg/kg
In short: (§2)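 S. aureus ATCC 13709 inoculum from frozen stock. Rats given intratibial 5% sodium morrhuate then about 5 × 10^5 CFU. Single IV bolus in saline, at the stated time relative to infection. Sacrificed 24 h post-infection. Tibiae milled and plated; mean log CFU/g bone ± SD. Detection limit 2 log CFU/g. Dunnett's test vs untreated, P<0.05.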

[7] = system: Staphylococcus aureus; assay: Protective effect against Staphylococcus aureus ATCC 13709-induced bone infection in CD rat at 42 mg/kg, iv administered as single dose 2 days before bacterial challenge; format: functional, organism-based; design: dose 42 mg/kg; in short: as §2
[8] = system: Staphylococcus aureus; assay: Protective effect against Staphylococcus aureus ATCC 13709-induced bone infection in CD rat at 20 mg/kg, iv administered as single dose 2 days before bacterial challenge; format: functional, organism-based; design: dose 20 mg/kg; in short: as §2
[9] = system: Staphylococcus aureus; assay: Protective effect against Staphylococcus aureus ATCC 13709-induced bone infection in CD rat at 20.8 mg/kg, iv administered as single dose 1 day before bacterial challenge; format: functional, organism-based; design: dose 20.8 mg/kg; in short: as §2
[10] = system: Staphylococcus aureus; assay: Protective effect against Staphylococcus aureus ATCC 13709-induced bone infection in CD rat at 24 mg/kg, iv administered as single dose 1 day before bacterial challenge; format: functional, organism-based; design: dose 24 mg/kg; in short: as §2

For O=C(O)c1cn(C2CC2)c2cc(N3CCNCC3)c(F)cc2c1=O [CIPROFLOXACIN], the Activity [1] was 0.01%.

COc1c(N2CCN(Cc3oc(=O)oc3-c3ccc(P(=O)(O)CP(=O)(O)O)cc3)C(C)C2)c(F)cc2c(=O)c(C(=O)O)cn(C3CC3)c12 (configuration not stated) showed an Activity [1] of 63.7%, an Activity [2] of 30% and an Activity [3] of 22.8%. The MIC [4] was < 0.12 µg/mL and the Activity [5] was 7.5%.

For COc1c(N2CCN(C(=O)CC(C)(C)c3cc(P(=O)(O)CP(=O)(O)O)ccc3OC(=O)C(C)C)C(C)C2)c(F)cc2c(=O)c(C(=O)O)cn(C3CC3)c12 (configuration not stated), the Activity [1] was 76%, the Activity [2] was 6.1% and the Activity [3] was 3.6%. The MIC [4] was > 4 µg/mL and the Activity [5] was 0.8%.

With COc1c(N2C[C@@H]3CCCN[C@@H]3C2)c(F)cc2c(=O)c(C(=O)O)cn(C3CC3)c12 [MOXIFLOXACIN] the Activity [1] was 0.01%, the Activity [6] was “Active” and the MIC [4] was 0.03 µg/mL (≈ 0.0747 µM).

For COc1c(N2CCN(C(=O)CC(C)(C)c3cc(P(=O)(O)CP(=O)(O)O)ccc3OP(=O)(O)O)C(C)C2)c(F)cc2c(=O)c(C(=O)O)cn(C3CC3)c12 (configuration not stated), the Activity [1] was 0.01% and the MIC [4] was > 4 µg/mL.

In the case of COc1c(N2CCN(C(=O)OC(C)OC(=O)CCCC(=O)NC(P(=O)(O)O)P(=O)(O)O)C(C)C2)c(F)cc2c(=O)c(C(=O)O)cn(C3CC3)c12 (configuration not stated), the Activity [1] was 94.3%, the Activity [2] was 1.8% and the Activity [3] was 2.4%. The MIC [4] was > 4 µg/mL and the Activity [5] was 1.5%.

COc1c(N2CCN(C(=O)CC(P(=O)(O)O)P(=O)(O)O)C(C)C2)c(F)cc2c(=O)c(C(=O)O)cn(C3CC3)c12 (configuration not stated) gave an Activity [1] of 98.2%, an Activity [2] of 0.01% and an Activity [3] of 0.01%. For the same molecule, the MIC [4] was > 4 µg/mL and the Activity [5] was 0.01%.

For COc1c(N2CCN(C(=O)OCOC(=O)CCC(P(=O)(O)O)P(=O)(O)O)C(C)C2)c(F)cc2c(=O)c(C(=O)O)cn(C3CC3)c12 (configuration not stated), the Activity [7] was “Active”, the Activity [1] was 86.4% and the Activity [2] was 25.4%. The Activity [3] was 21.2%, the MIC [4] was 0.5 µg/mL (≈ 0.736 µM) and the Activity [5] was 13.4%.

With COc1c(N2CCNC(C)C2)c(F)cc2c(=O)c(C(=O)O)cn(C3CC3)c12 (configuration not stated) [GATIFLOXACIN] the Activity [8] was “inactive”, the Activity [1] was 0.01% and the MIC [4] was 0.06 µg/mL (≈ 0.16 µM).

For COc1c(N2CCN(CCC(=O)c3ccc(OCCCC(P(=O)(O)O)P(=O)(O)O)cc3)C(C)C2)c(F)cc2c(=O)c(C(=O)O)cn(C3CC3)c12 (configuration not stated), the Activity [1] was 94.7%, the Activity [9] was “Active” and the Activity [2] was 4.2%. For the same molecule, the Activity [3] was 4.3%, the MIC [4] was 0.12 µg/mL (≈ 0.162 µM) and the Activity [5] was 2.3%.

Work on COc1c(N2C[C@@H]3CCCN(C(=O)OC(C)OC(=O)CCCC(=O)NC(P(=O)(O)O)P(=O)(O)O)[C@@H]3C2)c(F)cc2c(=O)c(C(=O)O)cn(C3CC3)c12 (some centres not stated) yielded an Activity [1] of 93.9%, an Activity [2] of 1.4% and an Activity [3] of 1.8%. For the same molecule, the MIC [4] was > 4 µg/mL and the Activity [5] was 1.2%.

COc1c(N2CCN(C(=O)CC(C)(C)c3cc(P(=O)(O)CP(=O)(O)O)ccc3OC(C)=O)C(C)C2)c(F)cc2c(=O)c(C(=O)O)cn(C3CC3)c12 (configuration not stated) showed an Activity [1] of 36.6%, an Activity [2] of 6.2% and an Activity [3] of 3.7%. The MIC [4] was > 4 µg/mL and the Activity [5] was 5.4%.

Molecule COc1c(N2C[C@@H]3CCCN(CC(P(=O)(O)O)P(=O)(O)O)[C@@H]3C2)c(F)cc2c(=O)c(C(=O)O)cn(C3CC3)c12 has an Activity [1] of 92.2%, an Activity [2] of 0.01% and an Activity [3] of 0.01%. The MIC [4] was > 4 µg/mL and the Activity [5] was 0.01%.

In the case of COc1c(N2C[C@@H]3CCCN(C(=O)CC(P(=O)(O)O)P(=O)(O)O)[C@@H]3C2)c(F)cc2c(=O)c(C(=O)O)cn(C3CC3)c12, the Activity [1] was 99.9%, the Activity [2] was 0.01% and the Activity [3] was 0.01%. For the same molecule, the MIC [4] was > 4 µg/mL, the Activity [5] was 0.01% and the Activity [10] was “inactive”.

O=C(O)c1cn(C2CC2)c2cc(N3CCN(CC(P(=O)(O)O)P(=O)(O)O)CC3)c(F)cc2c1=O gave an Activity [1] of 99.6%, an Activity [2] of 0.01% and an Activity [3] of 0.01%. For the same molecule, the MIC [4] was > 4 µg/mL and the Activity [5] was 0.01%.

COc1c(N2CCN(C(=O)OC(C)OC(=O)CCCC(P(=O)(O)O)P(=O)(O)O)C(C)C2)c(F)cc2c(=O)c(C(=O)O)cn(C3CC3)c12 (configuration not stated) gave an Activity [1] of 88.4%, an Activity [2] of 0.7% and an Activity [3] of 0.9%. For the same molecule, the MIC [4] was > 4 µg/mL and the Activity [5] was 0.7%.
